Measured values published in ChEMBL document CHEMBL2163305, “Nanomolar potency and metabolically stable inhibitors of kidney urea transporter UT-B” (J Med Chem, 2012).

Columns and labels:
[1] = Metabolic stability in rat liver microsomes assessed as compound remaining at 5 uM after 30 mins; assay type: ADME, Microsome; settings: read-out: Stability
Kidney = experiment: Drug uptake in mouse kidney at 400 ug, ip administered as bolus dose; assay type: ADME, organism-based; settings: in vivo, read-out: Drug uptake
Mus musculus = experiment: Antidiuretic activity in mouse assessed as reduction in urine osmolality at 400 ug, ip administered 1 hr followed by dDAVP administration (reference value: >3 Osm/kg); assay type: functional
Blood = experiment: Drug uptake in mouse blood at 200 ug, ip at 6 hrs; assay type: ADME, organism-based; settings: in vivo
Procedure, shortened: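 Mice (8–10 weeks, 25–35 g) received 200 μg of each of two inhibitors together by ip injection in DMSO/Tween-80/PEG400 formulation. Blood taken at 6 h, diluted with equal volume of water, extracted with ethyl acetate, LC/MS against standards. SE, 3 mice.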

Homo sapiens = species: Homo sapiens; experiment: Inhibition of UT-B-mediated urea transport in human erythrocytes incubated for 10 mins prior to urea addition by Stopped-flow light scattering assay; assay type: cell-based
Procedure, shortened: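 Human venous blood in heparin, kept at 4 °C and used within 48 h, diluted in PBS to ~0.5% hematocrit. Inhibitor for 10 min, then mixed 1:1 in stopped-flow to impose a 100 mM inward urea gradient. Cell swelling followed as 90° scattered light at 530 nm. Urea permeability and % inhibition computed.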

[2] = Half life in rat liver microsomes at 5 uM; assay type: ADME, Microsome
[3] = Drug excretion in mouse urine at 400 ug, ip administered as bolus dose; assay type: ADME, organism-based; settings: in vivo

Compound	remaining at 0.5 h, 5 µM [1] [%]	further results
CC(C)c1ccc(S(=O)(=O)c2nnn3c2nc(NCc2cccs2)c2sccc23)cc1	< 5	
COc1ccc(S(=O)(=O)c2nnn3c2nc(NCc2cccs2)c2sccc23)cc1	6	
O=S(=O)(c1ccc(OC(F)(F)F)cc1)c1nnn2c1nc(NCc1cccs1)c1sccc12	95	
O=S(=O)(c1ccc(F)cc1)c1nnn2c1nc(NCc1cccs1)c1sccc12	27	
CC(C)c1ccc(S(=O)(=O)c2nnn3c2nc(NCc2cccc4ccccc24)c2sccc23)cc1	45	
O=S(=O)(c1cccs1)c1nnn2c1nc(NCc1cccs1)c1sccc12	< 5	
O=S(=O)(c1ccc(C(F)(F)F)cc1)c1nnn2c1nc(NCc1cccs1)c1sccc12	99	
CC(F)(F)c1ccc(S(=O)(=O)c2nnn3c2nc(NCc2cccs2)c2sccc23)cc1	96	concentration (Kidney): > 1000 nM; Activity (Mus musculus): 0.5 Osm/kg; Drug uptake (Blood): Active; inhibition (Homo sapiens): Dose-dependent effect; half-life at 5 µM [2]: 2 h; Drug excretion [3]: > 1 µM
CCc1ccc(S(=O)(=O)c2nnn3c2nc(NCc2cccs2)c2sccc23)cc1	< 5	Drug uptake (Blood): Active; half-life at 5 µM [2]: 0.0467 h
CC(C)c1ccc(S(=O)(=O)c2nnn3c2nc(NCc2ccco2)c2sccc23)cc1	> 99	
COc1ccc(CNc2nc3c(S(=O)(=O)c4ccc(C(C)C)cc4)nnn3c3ccsc23)cc1	7	
O=S(=O)(c1ccc(Br)cc1)c1nnn2c1nc(NCc1cccs1)c1sccc12	60	
